Measured values from paper PMC7008087 (Biochimica et biophysica acta. Molecular cell research, 2019).
Values belong to the molecule of their own block, whether it stands above or below them.

Assays:
[1] = system: H441 and Calu-3 cells; test: Cell-proliferation, H441 and Calu-3 reported together; type: cell-based, human; settings: for effect on Bn-stimulated increase in cell-proliferation: H441 and Calu-3 cells, Bn 1 μM, 24 hr, CCK-8 and MTS
[2] = system: p44/42; test: p44/42 MAPK phosphorylation; type: cell-based, human
[3] = system: Akt; test: Akt phosphorylation; type: cell-based, human
[4] = system: EGFR; test: EGFR phosphorylation; type: cell-based, human; settings: for EC50, EGFR phosphorylation: mean ± SEM of three independent experiments
Summary of the method: (§1)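 H441 or H2087 cells at 80% confluence were serum-starved overnight, then given Bn (0.1-100 nM) or NRG-1 (0.1-100 ng/mL) for 3 min. Cells were lysed in RIPA buffer (pH 7.6) and protein was measured by BCA. Lysates were run on a 4–20% gel and blotted for phospho-EGFR Tyr1068, HER2 Tyr1248 and HER3 Tyr1289, with tubulin as loading control. Bands were read by densitometry as % basal; mean ± SEM, ≥3 experiments.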

[5] = molecular target: HER3 (Homo sapiens, UniProt P21860); test: HER3 phosphorylation; type: cell-based; settings: for EC50, HER3 phosphorylation: mean ± SEM of three independent experiments
Summary of the method: as §1

[6] = system: HER3/EGFR; test: HER3/EGFR heterodimerization; type: cell-based, human; settings: H441 and Calu-3 cells; 100 nM Bn or 100 ng/mL NRG-1
Summary of the method: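 Serum-starved (overnight) 80%-confluent cells treated with test peptide (100 nM) or reference ligand (100 ng/mL); lysed in RIPA (pH 7.6), sonicated, cleared. 800 μg protein with anti-HER3 antibody, 1 hr at 4 °C, then protein A/G agarose overnight at 4 °C; five RIPA washes. Immunoblotted for partner receptors by chemiluminescence; background-subtracted densitometry as ratio to untreated control; whole-extract tubulin as loading control.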

[7] = system: HER3/HER2; test: HER3/HER2 heterodimerization; type: cell-based, human; settings: H441 and Calu-3 cells; 100 nM Bn or 100 ng/mL NRG-1
Summary of the method: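 Serum-starved H441 and Calu-3 cells received no addition, 100 nM Bn or 100 ng/mL NRG-1. RIPA lysate (800 μg protein) was incubated with anti-HER3 antibody for 1 hr at 4 °C, then with protein A/G agarose overnight at 4 °C. Beads were washed five times in RIPA and boiled in Laemmli buffer. Partners were detected by Western blot, with tubulin from whole-cell extract as loading control; values are given as ratio to control.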

[8] = system: HER2; test: HER2 phosphorylation; type: cell-based, human; settings: for EC50, HER2 phosphorylation: mean ± SEM of three independent experiments
Summary of the method: as §1

[9] = system: EGFR, HER2, and HER3; test: EGFR, HER2 and HER3 phosphorylation reported together; type: cell-based, human
Summary of the method: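 Time course: serum-starved (overnight) H441, H2087 or Calu-3 cells were stimulated with Bn 100 nM or NRG-1 100 ng/mL for 3-60 min. Cells were lysed in RIPA and blotted for phospho-EGFR (Tyr1068), HER2 (Tyr1248) and HER3 (Tyr1289) using primary antibodies at 1:1000 overnight at 4 °C. Tubulin served as loading control, and background-subtracted densitometry was expressed as % of basal.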

[10] = Wortmannin 1 μM or LY294002 10 μM
[11] = H441 cells, NRG-1 0.1-100 ng/mL, 3 min
[12] = H2087 cells, 100 nM Bn or 100 ng/mL NRG-1, 3 min
[13] = H441 cells, dose-response, 3 min, Bn 100 nM maximal, NRG-1 0.1-100 ng/mL
[14] = Calu-3 cells, Bn 100 nM or NRG-1 100 ng/mL

Molecule: O=c1cc(N2CCOCC2)oc2c(-c3ccccc3)cccc12 [LY294002]
effect on Bn-stimulated increase in cell-proliferation [1, 10]: no significant effect

Molecule: COC[C@H]1OC(=O)c2coc3c2[C@@]1(C)C1=C(C3=O)[C@@H]2CCC(=O)[C@@]2(C)C[C@H]1OC(C)=O [Wortmannin, wortmannin]
effect on Bn-stimulated increase in cell-proliferation [1, 10]: no significant effect

Molecule: COc1cc2ncnc(Nc3ccc(F)c(Cl)c3)c2cc1OCCCN1CCOCC1 [gefitinib]
effect on Bn-stimulated increase in cell-proliferation ([1]; gefitinib 10 μg/mL): no effect
activity at 10 µg/mL ([1]; Homo sapiens, 24 h, read-out: basal stimulation (% of control)): 36 to 45%
effect on Bn-stimulated phosphorylation of p44/42 ([2]; H441 cells, gefitinib 10 μg/mL or EGFR knockdown, Bn 100 nM, 15 min): did not affect
activity at 10 µg/mL ([2]; Homo sapiens, NCI-H441, read-out: basal phosphorylation of p44/42 (% of control)): 75%
effect on Bn-induced increment of Akt phosphorylation [3]: no significant inhibitory effect
activity at 10 µg/mL ([3]; Homo sapiens, NCI-H441, read-out: basal phosphorylation of Akt (% of control)): 79%

EC50, EGFR phosphorylation [4, 11]: 4.9 ± 0.9 ng/mL
EC50, EGFR phosphorylation ([4]; H2087 cells, NRG-1, 3 min): 9.7 ± 1.3 ng/mL
phosphorylation of HER3 maintained at 60 minutes (fold increase) ([5]; H441 cells, NRG-1 100 ng/mL, 60 minutes, p < 0.05 vs. control): 20 fold
maximal HER3 phosphorylation (fold increase) [5, 13]: 44 fold
HER3 phosphorylation (fold increase) [5, 12]: 21 fold
duration of HER3 phosphorylation ([5]; H2087 cells, NRG-1 100 ng/mL): prolonged phosphorylation
EC50, HER2 phosphorylation [8, 11]: 16.3 ± 3.4 ng/mL
EC50, HER2 phosphorylation ([8]; H2087 cells, NRG-1, 3 min): 7.8 ± 2.0 ng/mL
Molecule: neuregulin-1 [NRG-1]
maximum EGFR phosphorylation (fold increase) [4, 12]: 5.2 fold
HER3/EGFR heterodimerization [6]: induced HER3/EGFR
phosphorylation of p44/42 at 60 minutes [2, 14]: still present
stimulation time of maximum phosphorylation of p44/42 ([2]; H441, H2087 and Calu-3 cells, Bn 100 nM or NRG-1 100 ng/mL): 15 min
phosphorylation of p44/42 at 60 minutes ([2]; H441 and H2087 cells, Bn 100 nM or NRG-1 100 ng/mL): not maintained at 60 minutes
HER3/HER2 heterodimerization [7]: HER3/HER2 heterodimerization in both cell-lines
maximal HER2 phosphorylation (fold increase) [8, 13]: 34 fold
HER2 phosphorylation (fold increase) [8, 12]: 22 fold
duration of HER2 phosphorylation ([8]; H2087 cells, NRG-1 100 ng/mL): prolonged phosphorylation
time of maximum phosphorylation of Akt ([3]; H441, H2087 and Calu-3 cells, NRG-1 100 ng/mL): 60 min
stimulation time of maximum EGFR, HER2 and HER3 phosphorylation [9, 14]: 30 to 60 min
maximal stimulation compared with Bn ([9]; H441, H2087 and Calu-3 cells, Bn 100 nM, NRG-1 100 ng/mL): greater than that seen with Bn
time of maximum phosphorylation of EGFR, HER2, and HER3 ([9]; H441 cells, Bn 100 nM or NRG-1 100 ng/mL): 3 min

EC50, HER3 phosphorylation [5, 11]: 14.3 ± 1.7 ng/mL
EC50, HER3 phosphorylation ([5]; H2087 cells, NRG-1, 3 min): 8.1 ± 1.7 ng/mL
B1: neuregulin-1 (protein)
chain: TSHLVKCAEKEKTFCVNGGECFMVKDLSNPSRYLCKCPNEFTGDRCQNYVMASFYKHLGIEFMEAEELYQK
modifications: the alternative R&D product is the beta1 ECD (2-246)
